The text below walks through data of ChEMBL document CHEMBL1145896, “5-Substituted-2,4-diamino-6-[2-(phosphonomethoxy)ethoxy]pyrimidines-acyclic nucleoside phosphonate analogues with antiviral activity” (J Med Chem, 2003).

Some results are limits rather than exact numbers.

For assay [1], the system named is Human immunodeficiency virus 1. The assay can be described thus: Antiviral activity against HIV-1 (IIIB) in CEM (human leukemia) cells. The following applies: ccrf-cem. It is filed as functional, organism-based. In outline: (§1)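 Human CEM cells (~3 × 10^5 cells/mL) were infected with 100 CCID50 per mL of HIV-1 (IIIB) or HIV-2 (ROD) and seeded into wells containing compound dilutions. After 4 days at 37 °C, syncytium (giant cell) formation was examined microscopically.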

Another assay concerns CCRF-CEM. The assay can be described thus: Cytotoxicity against CEM (human lymphoblastic leukemia) cells in vitro. The format is functional.
The nature of assay [2]: Antiviral activity against KOS strain of HSV-1; ND=No data. It is filed as functional, herpes simplex virus. In outline:
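Confluent E6SM cell cultures in 96-well plates were inoculated with 100 CCID50 virus. After 1–2 h adsorption, inoculum was removed and test compound was added at 400, 200, 100, ... µg/mL.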

The subject of assay [3] is Human immunodeficiency virus 2. As to the kind of experiment: Antiviral activity against HIV-2 (ROD) in CEM (human leukemia) cells. The format is functional, organism-based. The following applies: ccrf-cem. In outline: as §1
The subject of assay [4] is Moloney murine sarcoma virus. The assay can be described thus: Antiviral activity against murine sarcoma virus. The format is functional, organism-based. In short, it runs like this: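 Murine C3H/3T3 embryo fibroblasts were seeded at 5 × 10^5 cells/mL. After 24 h, cells were infected with 80 focus-forming units of MSV (from mouse tumours) for 90–120 min at 37 °C. Medium was then replaced by fresh medium containing varied compound concentrations, and MSV-induced transformation was the read-out.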

A short description of assay [5]: Antiviral activity against vaccinia virus in HEL ([…]) cells. The format is functional, cell-based.
Assay [6] concerns Human alphaherpesvirus 3. As to the kind of experiment: Antiviral activity against OKA strain of VZV in HEL ([…]) cells. The format is functional, organism-based. Also on record: unit not given here. In outline:
(§2)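 Inhibition of virus-induced cytopathicity. HSV-1 and HSV-2 were tested in E6SM cells; VZV and CMV in HEL cells. Confluent monolayers were inoculated with 100 CCID50 of virus. After 1–2 h adsorption, residual virus was removed and compound was added at serial concentrations (400, 200, 100, ... μg/mL). Cytopathicity was scored once untreated infected controls reached complete CPE.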

A short description of assay [7]: Antiviral activity against KOS strain of HSV-1 in E6SM cells. The format is functional, cell-based, herpes simplex virus. In outline:
as §2

Assay [8] is described as follows: Antiviral activity against G strain of HSV-2 in E6SM cells. It is filed as functional, cell-based, herpes simplex virus. In short, it runs like this:
as §2

For assay [9], the system named is Human alphaherpesvirus 3. As to the kind of experiment: Antiviral activity against 07/1 strain of VZV in HEL ([…]) cells. It is filed as functional, organism-based. In outline: as §2
Assay [10] deals with Cytomegalovirus. The assay can be described thus: Antiviral activity against Davis strain of cytomegalovirus (CMV) in HEL ([…]) cells. It is filed as functional, organism-based. In outline: as §2
Assay [11] concerns Cytomegalovirus. As to the kind of experiment: Antiviral activity against AD169 strain of cytomegalovirus (CMV) in HEL ([…]) cells. It is filed as functional, organism-based. In outline: as §2

Take `Nc1nc(N)c(C2CC2)c(OCCOCP(=O)(O)O)n1`: the EC50 is reported as > 0.3 uM ml-1 in assay [1], > 1.2 uM ml-1 in [2], > 0.3 uM ml-1 in assay [3] and > 1.12 uM ml-1 in assay [4]. The half-maximal cytotoxic concentration (CC50) with CCRF-CEM was > 300 µM.
With `Nc1nc(N)n(CCOCP(=O)(O)O)c(=O)c1CC(=O)O`, the EC50 is on record as > 1.2 uM ml-1 in assay [5]; > 0.15 with Human alphaherpesvirus 3 [6]; > 0.3 uM ml-1 in assay [1]; > 1.2 uM ml-1 in assay [7]; > 1.2 uM ml-1 in [8]; > 0.15 uM ml-1 in the assay with Human alphaherpesvirus 3 [9]. The EC50 is > 0.3 uM ml-1 in [3], > 0.15 uM ml-1 in the assay with Cytomegalovirus [10], > 0.15 uM ml-1 in the assay on Cytomegalovirus [11] and 0.082 uM ml-1 in assay [4]. For the same compound, in the assay on CCRF-CEM, the CC50 was > 300 µM.
As to `N#CCc1c(N)nc(N)n(CCOCP(=O)(O)O)c1=O`, the EC50 in [5] is given as > 1.2 uM ml-1; in the assay with Human alphaherpesvirus 3 [6], > 0.15; in assay [1], > 0.3 uM ml-1; in assay [7], > 1.2 uM ml-1; in assay [8], > 1.2 uM ml-1; with Human alphaherpesvirus 3 [9], 0.084 uM ml-1. The EC50 in assay [3] is given as > 0.3 uM ml-1; in the assay on Cytomegalovirus [10] it was > 0.15 uM ml-1; with Cytomegalovirus [11], > 0.15 uM ml-1; in assay [4], 0.3 uM ml-1. Further, in the assay on CCRF-CEM, the cytotoxic concentration (CC50) is > 300 µM.
Consider `Nc1cc(OC[C@H](CO)OCP(=O)(O)O)nc(N)n1`, for which the EC50 in assay [5] is listed as 0.0065 uM ml-1; in the assay with Human alphaherpesvirus 3 [6], 0.00017; in assay [1], > 0.014 uM ml-1; in assay [7], 0.0048 uM ml-1; in assay [8], 0.017 uM ml-1; with Human alphaherpesvirus 3 [9], 0.00024 uM ml-1. The EC50 in [3] is 0.014 uM ml-1; in the assay with Cytomegalovirus [10] it was 0.12 uM ml-1; in the assay with Cytomegalovirus [11], 0.13 uM ml-1; in assay [4], > 0.0027 uM ml-1. For the same compound, the CC50 with CCRF-CEM turned out to be 23 µM.
On to `Nc1nc(N)n(CCOCP(=O)(O)O)c(=O)c1Cc1ccccc1`, for which the EC50 in [5] was > 1.2 uM ml-1; in the assay on Human alphaherpesvirus 3 [6], > 0.15; in assay [1], > 0.3 uM ml-1; in assay [7], > 1.2 uM ml-1; in assay [8] it was > 1.2 uM ml-1; in the assay with Human alphaherpesvirus 3 [9], > 0.15 uM ml-1. The EC50 was > 0.3 uM ml-1 in assay [3], > 0.15 uM ml-1 with Cytomegalovirus [10], > 0.15 uM ml-1 with Cytomegalovirus [11] and > 1.12 uM ml-1 in assay [4]. The CC50 in the assay with CCRF-CEM is > 300 µM.
Take `N#CCc1c(N)nc(N)nc1OCCOCP(=O)(O)O`: the EC50 in assay [5] is > 1.2 uM ml-1; with Human alphaherpesvirus 3 [6], 0.14; in assay [1] it was > 0.3 uM ml-1; in assay [7] it was > 1.2 uM ml-1; in assay [8], > 1.2 uM ml-1; in the assay on Human alphaherpesvirus 3 [9] it was 0.11 uM ml-1. Also, the EC50 in assay [3] is recorded as > 0.3 uM ml-1; with Cytomegalovirus [10], > 0.15 uM ml-1; in the assay with Cytomegalovirus [11] it was > 0.15 uM ml-1; in [4], 0.3 uM ml-1. Also, the CC50 in the assay on CCRF-CEM is > 300 µM.
Turning to `CCOC(=O)Cc1c(N)nc(N)n(CCOCP(=O)(O)O)c1=O`, the EC50 in assay [5] is on record as > 1.2 uM ml-1; with Human alphaherpesvirus 3 [6], > 0.15; in [1] it was > 0.3 uM ml-1; in assay [7], > 1.2 uM ml-1; in assay [8], > 1.2 uM ml-1; in the assay with Human alphaherpesvirus 3 [9], > 0.15 uM ml-1. In addition, the EC50 is 0.11 uM ml-1 in assay [3], > 0.15 uM ml-1 with Cytomegalovirus [10], > 0.15 uM ml-1 with Cytomegalovirus [11] and 0.011 uM ml-1 in assay [4]. For the same compound, the CC50 with CCRF-CEM was > 300 µM.
As for `Nc1cc(OCCOCP(=O)(O)O)nc(N)n1`, the EC50 in assay [5] amounted to 0.18 uM ml-1; with Human alphaherpesvirus 3 [6] it was 0.0045; in [1], 0.003 uM ml-1; in assay [7], 0.025 uM ml-1; in assay [8], 0.033 uM ml-1; in the assay with Human alphaherpesvirus 3 [9], 0.0095 uM ml-1. Moreover, the EC50 is 0.0016 uM ml-1 in assay [3], > 0.19 uM ml-1 in the assay on Cytomegalovirus [10], > 0.19 uM ml-1 in the assay on Cytomegalovirus [11] and 0.00015 uM ml-1 in assay [4]. Besides, the half-maximal cytotoxic concentration (CC50) with CCRF-CEM was determined as 42 µM.
As to `Cc1c(N)nc(N)nc1OCCOCP(=O)(O)O`, the EC50 is > 1.2 uM ml-1 in [5]; 0.018 in the assay on Human alphaherpesvirus 3 [6]; 0.00043 uM ml-1 in assay [1]; > 1.2 uM ml-1 in [7]; > 1.2 uM ml-1 in assay [8]; 0.042 uM ml-1 with Human alphaherpesvirus 3 [9]. The EC50 in assay [3] is 0.00031 uM ml-1; with Cytomegalovirus [10], > 0.15 uM ml-1; in the assay with Cytomegalovirus [11], > 0.15 uM ml-1; in assay [4], 0.00022 uM ml-1. In the assay on CCRF-CEM, half-maximal cytotoxicity (CC50) was put at 15 µM.

As usually defined, the CC50 is the concentration that lowers cell viability or growth by half.
